Assay results: ChEMBL document CHEMBL4819066, “Repurposing primaquine as a polyamine conjugate to become an antibiotic adjuvant” (Bioorg Med Chem, 2021)

What was measured:
[1] = system: Staphylococcus aureus; experiment: Antibacterial activity against methicillin-resistant Staphylococcus aureus ATCC 43300 assessed as reduction in microbial growth after 18 hrs by resazurin dye based assay; type: functional
Outline: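 Overnight culture at 37 °C, diluted 40-fold in MHB and grown 1.5-2 h to mid-log. Inoculum 5 × 10^5 CFU/mL. Two-fold serial dilutions, final 0.008-32 µg/mL, in duplicate. […] Vancomycin served as the Gram-positive standard.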

[2] = system: Pseudomonas aeruginosa; experiment: Antibacterial activity against Pseudomonas aeruginosa ATCC 27853 assessed as reduction in microbial growth after 18 hrs by resazurin dye based assay; type: functional
Outline: (§1)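 Bacteria grown overnight at 37 °C in LB, NB or MHB, diluted 40-fold into MHB and grown 1.5-2 h to mid-log phase. Inoculum 5 × 10^5 CFU/mL (final), 2-fold serial dilutions, final range 0.008-32 µg/mL, in duplicate. […] Colistin as positive control, Z'-factor >0.4 for plate QC.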

[3] = system: Escherichia coli; experiment: Antibacterial activity against Escherichia coli ATCC 25922 assessed as reduction in microbial growth after 18 hrs by resazurin dye based assay; type: functional; outline: as §1
[4] = system: Klebsiella pneumoniae; experiment: Antibacterial activity against Klebsiella pneumoniae ATCC 700603 assessed as reduction in microbial growth after 18 hrs by resazurin dye based assay; type: functional; outline: as §1
[5] = system: Acinetobacter baumannii; experiment: Antibacterial activity against Acinetobacter baumannii ATCC 19606 assessed as reduction in microbial growth after 18 hrs by resazurin dye based assay; type: functional; conditions: ATCC 19606 = CIP 70.34 = JCM 6841; outline: as §1
[6] = system: Cryptococcus neoformans; experiment: Antifungal activity against Cryptococcus neoformans ATCC 208821 assessed as reduction in microbial growth after 36 hrs by resazurin dye based assay; type: functional
Outline: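 Yeast grown 3 days on YPD agar at 30 °C and diluted in YNB broth to 2.5 × 10^3 CFU/mL. Compounds at 0.008-32 µg/mL final, 2-fold dilutions, in duplicate. After 36 h at 35 °C without shaking, resazurin added at 0.006% final for a further 3 h; MIC read as absorbance at OD570-600. Fluconazole as positive control.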

[7] = system: Pseudomonas aeruginosa; experiment: Potentiation of doxycycline-induced antibacterial activity against Pseudomonas aeruginosa ATCC 27853 assessed as complete reduction in visible microbial growth after 18 hrs in presence of 4.5 uM doxycycline by two fold serial dilution method; type: functional
Outline: (§2)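 Adjuvant test by broth dilution: inoculum 5 × 10^5 CFU in 200 µL MHB. Two-fold serial dilutions of each derivative were given with doxycycline fixed at 2 µg/mL. After 18 h at 37 °C, the value recorded was the lowest adjuvant concentration giving complete absence of visible growth. Three independent repeats.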

[8] = Hemolytic activity in rat RBC incubated for 1 hr by Neubauer haemocytometric analysis; type: ADME, cell-based, Erythrocyte; conditions: red blood cells (erythrocytes)
[9] = system: L6; experiment: Cytotoxicity against rat L6 cells assessed as reduction in cell viability at 0.123 to 90 ug/ml measured after 72 hrs by Alamar blue based inverted microscopy analysis; conditions: l6, 72 h, dose 0.123-90 µg/ml
Outline: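 Rat skeletal myoblast L6 cells, 4 × 10^4 per well, in RPMI 1640 with L-glutamine and 10% FBS. Seven 3-fold dilutions were tested, 90 to 0.123 µg/mL, for 72 h. Alamar Blue added for 2 h, and fluorescence read at ex 536/em 588 nm. Podophyllotoxin served as reference drug.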

[10] = system: HEK293; experiment: Cytotoxicity against human HEK293 cells assessed as reduction in cell viability measured after 20 hrs by resazurin based Neubauer haemocytometric analysis; conditions: hek293, 20 h
Outline: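 HEK293 cells plated at 5,000 cells/well in DMEM with 10% FBS onto pre-dispensed compound and incubated 20 h at 37 °C, 5% CO2. Resazurin then added at 100 µM final for 3 h; fluorescence read at ex 560/em 590. Signal normalized to 74 µg/mL tamoxifen (0%) and untreated growth (100%). CC50 obtained from dose-response fit.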

[11] = system: Candida albicans; experiment: Antifungal activity against Candida albicans ATCC 90028 assessed as reduction in microbial growth after 36 hrs by absorbance at OD530; conditions: ATCC 90028, 36 h
[12] = system: Escherichia coli; experiment: Potentiation of doxycycline-induced antibacterial activity against Escherichia coli ATCC 25922 assessed as complete reduction in visible microbial growth after 18 hrs in presence of 4.5 uM doxycycline by two fold serial dilution method; type: functional; outline: as §2
[13] = system: Klebsiella pneumoniae; experiment: Potentiation of doxycycline-induced antibacterial activity against Klebsiella pneumoniae ATCC 700603 assessed as complete reduction in visible microbial growth after 18 hrs in presence of 4.5 uM doxycycline by two fold serial dilution method; type: functional
[14] = system: Acinetobacter baumannii; experiment: Potentiation of doxycycline-induced antibacterial activity against Acinetobacter baumannii AYE assessed as complete reduction in visible microbial growth after 18 hrs in presence of 4.5 uM doxycycline by two fold serial dilution method; type: functional; outline: as §2
[15] = system: Erythrocyte; experiment: Hemolytic activity in human Erythrocyte incubated for 1 hr by Neubauer haemocytometric analysis; type: ADME, cell-based
Outline: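 Human whole blood washed three times in 0.9% NaCl and resuspended at 0.5 × 10^8 cells/mL (haemocytometer count). Cells added to compound plates, shaken 10 min, then incubated 1 h at 37 °C. After centrifugation at 1,000g for 10 min, supernatant absorbance read at OD405. HC10/HC50 obtained by sigmoidal fit against log concentration.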

SMILES | MIC [1] | MIC [2] | MIC [3] | MIC [4] | MIC [5] | MIC [6] | MIC [7] | HC50 at 1 h [8] | Activity [9] | Activity [10] | MIC [11] | MIC [12] | MIC [13] | MIC [14] | Activity [15]
O=C(CCC(=O)Nc1cccc2cccnc12)NCCCNCCCCCCCCCCNCCCNC(=O)CCC(=O)Nc1cccc2cccnc12.O=C(O)C(F)(F)F.O=C(O)C(F)(F)F | 33.1 µM | > 33.1 µM | > 33.1 µM | > 33.1 µM | > 33.1 µM | > 33.1 µM | 100 µM | 30.5 µM | Non-Toxic | Non-Toxic | > 33.1 µM | – | – | – | –
O=C(CCC(=O)Nc1ccc2ncccc2c1)NCCCNCCCCNCCCNC(=O)CCC(=O)Nc1ccc2ncccc2c1 | > 36.2 µM | > 36.2 µM | > 36.2 µM | > 36.2 µM | > 36.2 µM | > 36.2 µM | 566 µM | – | – | – | > 36.2 µM | – | – | – | –
O=C(CCC(=O)Nc1cccc2cccnc12)NCCCNCCCCCCCCNCCCNC(=O)CCC(=O)Nc1cccc2cccnc12 | > 34.1 µM | > 34.1 µM | > 34.1 µM | > 34.1 µM | > 34.1 µM | > 34.1 µM | 200 µM | – | – | – | > 34.1 µM | – | – | – | –
COc1cc(NC(=O)CCC(=O)NCCCNCCCCCCCNCCCNC(=O)CCC(=O)Nc2cc(OC)cc3cccnc23)c2ncccc2c1 | > 32.5 µM | > 32.5 µM | > 32.5 µM | > 32.5 µM | > 32.5 µM | > 32.5 µM | 300 µM | – | – | – | > 32.5 µM | – | – | – | –
O=C(CCC(=O)Nc1cccc2cccnc12)NCCCNCCCCNCCCNC(=O)CCC(=O)Nc1cccc2cccnc12 | > 36.2 µM | > 36.2 µM | > 36.2 µM | > 36.2 µM | > 36.2 µM | > 36.2 µM | 566 µM | – | – | – | > 36.2 µM | – | – | – | –
O=C(CCC(=O)NCc1cccnc1)NCCCNCCCCNCCCNC(=O)CCC(=O)NCc1cccnc1 | > 39.5 µM | > 39.5 µM | > 39.5 µM | > 39.5 µM | > 39.5 µM | > 39.5 µM | 617 µM | – | – | – | > 39.5 µM | – | – | – | –
COc1cc(NC(C)CCCNC(=O)CCC(=O)NCCCNCCCCNCCCNC(=O)CCC(=O)NCCCC(C)Nc2cc(OC)cc3cccnc23)c2ncccc2c1.O=C(O)C(F)(F)F.O=C(O)C(F)(F)F (configuration not stated) | > 33.4 µM | > 33.4 µM | > 33.4 µM | > 33.4 µM | > 33.4 µM | 33.4 µM | 6.25 µM | – | Non-Toxic | Non-Toxic | > 33.4 µM | 50 µM | > 200 µM | > 200 µM | Non-Toxic
O=C(CCC(=O)NCc1cccnc1)NCCCNCCCCCCCCCCNCCCNC(=O)CCC(=O)NCc1cccnc1 | > 35.8 µM | > 35.8 µM | > 35.8 µM | > 35.8 µM | > 35.8 µM | > 35.8 µM | 559 µM | – | – | – | > 35.8 µM | – | – | – | –
COc1cc(NC(=O)CCC(=O)NCCCNCCCCCCNCCCNC(=O)CCC(=O)Nc2cc(OC)cc3cccnc23)c2ncccc2c1 | > 33 µM | > 33 µM | > 33 µM | > 33 µM | > 33 µM | > 33 µM | 300 µM | – | – | – | > 33 µM | – | – | – | –
COc1cc(NC(=O)CCC(=O)NCCCNCCCCCCCCCCNCCCNC(=O)CCC(=O)Nc2cc(OC)cc3cccnc23)c2ncccc2c1 | 3.9 µM | > 31.2 µM | > 31.2 µM | > 31.2 µM | > 31.2 µM | > 31.2 µM | 300 µM | – | – | – | > 31.2 µM | – | – | – | –
O=C(CCC(=O)Nc1cccc2cccnc12)NCCCNCCCCCCCNCCCNC(=O)CCC(=O)Nc1cccc2cccnc12 | > 34.6 µM | > 34.6 µM | > 34.6 µM | > 34.6 µM | > 34.6 µM | > 34.6 µM | 200 µM | – | – | – | > 34.6 µM | – | – | – | –
